Tested on: MS2 coat protein
Assay: apparent Kd, MS2 coat protein; higher = weaker binding; RNA-MaP array; FMN 200 µM where present
In short: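 The apparent Kd is reported as the median of filtered per-cluster binding-curve fits. To get these curves, designs transcribed by stalled E. coli RNA polymerase on Illumina sequencing-chip clusters were titrated with SNAP-549-labelled MS2 coat protein from 0.7 or 1.5 nM, doubling to 3 µM. Titrations were run without and then with constant ligand in 100 mM Tris-HCl pH 7.5, 80 mM KCl, 4 mM MgCl2, BSA, DTT, yeast tRNA and Tween-20, and green signal was normalised to red-channel RNA signal and control-cluster median Fmax.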

[1] = designed as: OFF switch for flavin mononucleotide, no ligand
[2] = ligand present: flavin mononucleotide, designed as: OFF switch for flavin mononucleotide
[3] = designed as: ON switch for flavin mononucleotide, no ligand
[4] = ligand present: flavin mononucleotide, designed as: ON switch for flavin mononucleotide

Row | Sequence | apparent Kd [1] [nM] | apparent Kd [2] [nM] | apparent Kd [3] [nM] | apparent Kd [4] [nM]
1 | UCGGCGCGAGGAUAUGCGGUUUGUGCUUUGGGCCCUCGCGUACAUGAGGAUCACCCAUGUAGAAGGCGCGCCGC | 192 | 212 | – | –
2 | GGCUUCUUCACAGGAUAUGGUUUUUUAAGUAUACAUGAGGAUCACCCAUGUCCAGAAGGGUGAGGGUUCGGCGUGCGGUGUCGG | – | – | 384 | 42.7
3 | GUCAGCUCGUGAGGAUAUACAACACUGCUUCGGAAGUGUAUUAAGAUCACAUGAGGAUCACCCAUGUAGAAGGCACGAGCUGAU | 13.7 | 225 | – | –
4 | GUAGCUCCUGACAUGAGGAUCACCCAUGUUCACUUAUUAAAUCAGGAUAUCCUCUCGAAACGAGAGGAGAAGGGAUAAGCUACU | – | – | 7.84 | 7.36
5 | AUGCUAGUGUGAGGAUAUCAACAUGAGGAUCACCCAUGUUGGAAGUACACGACAUGCGGUACACCUGAGAAGGUACAUUAGCAU | 19.6 | 25.4 | – | –
6 | GUGUACGGAGGAUAUGCUGGAAUCUAGCGAAGCUAGGUUCCACAUGAGGAUCACCCAUGUAGAAGGCUGUACAC | 24.8 | 14.2 | – | –
7 | ACAUAAAUUCGAGGAUAUCGGUGAAAUAAUCUACGAGAAGGCGAUAAUGGUUAUAGACUUAUAGACAUGAGGAUCACCCAUGUA | – | – | 26.2 | 25.6
8 | AGAAACUACGAGAAGGACAUGAGGAUCACCCAUGUAACCACUUAGUGGAAUGUAGGAUAUCGUAGUUUCAGGAUCGUGAGAUCA | 6.91 | 9.58 | – | –
9 | AUUAAACAUGAGGAUCACCCAUGUCAACAAAGUCGAGGAUAUGGGCAUAUUAUCUUAUUACCAGAAGGCGAAUAAU | – | – | 390 | 44
10 | GCCGGGUAGGCAGGAUAUCCUCGCGCAAACACAUGAGGAUCACCCAUGUACACAAAACGUGAUAUGGAGAAGGGCCGACCCGCA | – | – | 26.6 | 5.28
11 | CUAUUUAGUGCCUCAUUUACAUGAGGAUCACCCAUGUUAACUUAGGAUAUAUUUAUAUUGUUAGAGUAGAAGGAAGUACAUUUU | 237 | 208 | – | –
12 | UUCGUGCAGCUUUGCUGUACGCGUACAUGAGGAUCACCCAUGUAGGAUAUGGUAGGCUUUGCUUACUAGAAGGAUAGUGUGAUU | 118 | 81.8 | – | –
13 | GGAGAUUACUCAGGAUAUCGCUAGACCUACAUGAGGAUCACCCAUGUGGGUGACGCGGUGGGCUACGAGAAGGGAGAAGUGCCC | 8.9 | 8.53 | – | –
14 | UGAACCAUGACAUGAGAUGACAUGAGGAUCACCCAUGUGUACAAGGAUAUGUUGGUCGACGAUCGGCAGAAGGUGUAAUGGGAU | 58.9 | 196 | – | –
15 | GCAUGUGUGUAAGGAUAUGCAUCACUGAGAAAUUUAGUGAGGAAGAUCACAUGAGGAUCACCCAUGUAGAAGGUACACACGUGC | 8.01 | 56.9 | – | –
16 | AGCUGGUGACAGCAUCGAGCAAAACAUGAGGAUCACCCAUGUAGAAGGCUGUACGGUUACCGUACAGAGGAUAUACAAAGCUCG | 6.35 | 8.14 | – | –
17 | GACAAGGGAGGAUAUGCACAAGGGAUAUCUGACAUGCCGAUACAUGAGGAUCACCCAUGUAGAAGGCCCGAAUA | 11.4 | 18.3 | – | –
18 | CGAAGAGGAAGUGAAAGGCGGGACAGAAGGGCACCGGGUCAGCGUCACAUGAGGAUCACCCAUGUGCAGGAUAUGUCGACCCAC | 6.54 | 30.4 | – | –
19 | GGGUACAUCGGAGGAUAUCAUGUAAAUACAUGAGGAUCACCCAUGUCGAUGGAGACAACGGAGAUUGAGAAGGCCGAUGUACCG | – | – | 952 | 108
20 | CUGUAUGAUGUAGGAUAUACUUUAAUAUUGUAAGUAGAAGGACAUGAGGAUCACCCAUGUAUAUAAAUUUUAAUUAUUUUUGCG | 51.2 | 39.3 | – | –
21 | UGUCCAUAGCAGAAGGACAUGAGGAUCACCCAUGUAAUCAUACAAAUAUAUGUAGGAUAUGCUAUGGACUAAGAGCGAAAGCUC | 6.14 | 6.74 | – | –
22 | UUCAGCUCGUGAGGAUAUACAUGUGCUGGAAACAGCACUAAUAGAAUCACAUGAGGAUCACCCAUGUAGAAGGCACGAGCUGAG | 17.2 | 40.1 | – | –
23 | CUGACGUCAGGAUAUCUGAUGUCUAACUUCGGUUAGACAUCAGAGAAGGGACAUGAGGAUCACCCAUGUCAGAA | 25.5 | 20.8 | – | –
24 | UUUAUGGGACAGAAGGGCAUUUACAUGAGGAUCACCCAUGUUCAUCAUUGCAGGAUAUGUAUAACAUGAGGAUCACCUAUGUAC | – | – | 604 | 106
25 | GCAGCGCCUGACAUGAGGAUCACCCAUGUUAAAUUGUUAAGUCAGGAUAUAGUCUAGAAACUAGACUAGAAGGGAUAUGCUGCU | – | – | 9.96 | 8.57
26 | AGAGAAUACUCAGGAUAUCUGAAUAGAAAGAGAAGAGAAGGGAGACAUGAGGAUCACCCAUGUGAAGUCUUGAGACUACAUGGU | 366 | 426 | – | –
27 | CGAUAUAUGAAGGGCGAACGCGCACAUGAGGAUCACCCAUGUAGAAGGCGGUCCGCAACGCGGAUCGAGGAUAUAUAGUAUACG | 27.5 | 30.7 | – | –
28 | AUUGUUUUCAUAGGAUAUUGACAUUUAUUUAUUCAAGAAGGAUGAUUACAUGAGGAUCACCCAUGUUAUUAUGGAUUAACUAGU | 23.7 | 43.2 | – | –

Row | Sequence | apparent Kd [1] [nM] | apparent Kd [2] [nM] | apparent Kd [3] [nM] | apparent Kd [4] [nM]
29 | UUAAAUCAUGUAGGAUAUGCAUGGCGAAGCUACGCAGAAGGACAUGAGGAUCACCCAUGUGCUAGCUACCGAGUACGGUGGCAA | 64.9 | 251 | – | –
30 | GCCUUAUCCGUCAGGAUAUACAUUUUUUUUUUGUUGUAGAAGGGACAUGAGGAUCACCCAUGUACAUUACAUUG | 25.8 | 28.9 | – | –
31 | GGGCCAUAGUAGAAGGGAUAUACGAAAGGUAUAUCAGGAUAUACAUGAGGAUCACCCAUGUUCUAACAGUGAUAGUCCUCCCUA | 22.4 | 69.8 | – | –
32 | AGGAGUUUGUAGAAGGACGACUAUUAAGUUUUCGUAGGAUAUACUAUUUACAUGAGGAUCACCCAUGUUUAAAUGGAACAAUGU | 7.85 | 9.08 | – | –
33 | CUGAGGCUAGGAUAUACGUGAGGUUAGUUGCGAAGCGCUUGACAUGAGGAUCACCCAUGUAGAAGGAGCGGCUU | 22.6 | 28.9 | – | –
34 | CACCGACCCUAUGUGUUCUAGACAUGAGGAUCACCCAUGUAUAGAAGGGUCUUCGCGAAACGCAGACAGGAUAUGUACAGGAGU | 6.58 | 9.89 | – | –
35 | UUUUUAUAACAAGGAUAUACUAAACAUGAGGAUCACCCAUGUAAUAUUAUGAGUGAGAGAGAUAAGUAGAAGGUGUAUUAUUUU | 100 | 137 | – | –
36 | AGUAGUUCAGGAUAUGAUGUAUGUUACAUGAGGAUCACCCAUGUAGGUCCUGGAAAUGUAUCAGAAGGGAAUAUCU | 108 | 111 | – | –
37 | UUCCUCAUAACAUGAGGAUCACCCAUGUAUUAUUUGAUAACUGAGGAUAUACUUUUAAUGUUUAUGUAGAAGGCAGAUACAGUU | 89.4 | 138 | – | –
38 | GCAUGCAAGUAGAAGGUCGGAUAUUUUGAUAACGAAGGAUAUACAGAAUCAUAUCCACAUGAUAACAUGAGGAUCACCCAUGUA | 14.7 | 15.8 | – | –
39 | UUUCAGCAAGGAUAUACGGGCUGUGCUUUUCAUUUCUUACAACAUGAGGAUCACCCAUGUAGAAGGUGCUUCUU | 297 | 736 | – | –
40 | CUGCCUUAUGAGAAGGCGAUCAUGAAACAUGAUCGAGGAUAUCAUGUAAACAUGAGGAUCACCCAUGUAUGGGUAUUAUGGUAG | – | – | 529 | 74.5
41 | AACAGCACAGGAUAUACAUGAGGAUCACCCAUGUGAGAAUUAAGUGGCGUACCACAAAGUAGAAGGGUGCUGGA | 37.1 | 286 | – | –
42 | UUAAUUAACAAGAAGGCUAACAUGAGGAUCACCCAUGUUGUACAUGGAUAUAGAGGAUAUUGCUAAUAAUUAUUUAUCUUAAUU | 25.3 | 19.4 | – | –
43 | AUUCAGCGGAACUUGACAUCCCUACAUGAGGAUCACCCAUGUCAGGAUAUAUGCUCUCGAGCUGCAUAGAAGGGACAUAGUGGG | 48.2 | 67 | – | –
44 | GGCUUAAACACAGGAUAUGGCCUCAGAGUAAGGCCAGAAGGGUGAAGUUCUCAUACAUGAGGAUCACCCAUGUCAAGGAGGCUA | – | – | 521 | 204
45 | UAAUCGUUGCAGAAGGUUAUUAUUUUAUCGUGUCUCUUAACAUGAGGAUCACCCAUGUUUUUGAUGAAGGAUAUGCAACGGUAG | 7.54 | 7.09 | – | –
46 | CUAUGGCAAGGAUAUCUUGGCUAGAACAUGAGGAUCACCCAUGUCUACUGUACUAAUAUCGGAGAAGGUGCUAGAA | 27.6 | 19.1 | – | –
47 | UUCAUGUGAGGAUAUAGUACUCUUUCUAUUAUUUUUGAGUAUUAGAAGGCACAUGAGGAUCACCCAUGUAGUAC | 89.7 | 18.8 | – | –
48 | UGUUAGUAGACAGGAUAUUGAAUGUUAAGUAUUAACAUGAGGAUCACCCAUGUAUUAGAUUGGUACAAGAAGGGUCAAGUUUGU | – | – | 380 | 653
49 | UUGCUCGUGUGAGGAUAUGCCGCCGUUUCGGCUGCAGAAGGUACUCUUGUACAUGAGGAUCACCCAUGUCUCUGUUGUUUCGUG | – | – | 49 | 43.6
50 | UCGUCCACGGAGAAGGGCACAUGAGGAUCACCCAUGUGGGCUUGGUGGUGGUGGUGUUAAAAUGUGUAGGAUAUCCAGGGCCGU | 19.5 | 20.6 | – | –
51 | UGUCGGAGCAGAGGAUAUACAUGAGGAUCACCCAUGUAAUAUGAUCUAGCCUGGAAACAGGCAAUGUAGAAGGCUGCUCCGACA | 92.6 | 1020 | – | –
52 | AUGCUAGUGUGAGGAUAUUAGGCACAUGAGGAUCACCCAUGUAAGAUCAUGACGAUCACGCAUGAUAAGAAGGUACAUUAGCAU | 40 | 47 | – | –
53 | ACCUCACAUGAGGAUCACCCAUGUUAGGAUAUCUCGGCGCCCUGUAGGCAGUAGCGCCAGAGAAGGAACGUGCA | 24.3 | 25.2 | – | –
54 | UCAUUUCAGUAAGGAUAUUUAUUCAUGACGAUACAUGAGGAUCACCCAUGUAAAGAAGGUACUAAUACAAAUAAUGCAUUGUUC | 11.9 | 10.1 | – | –
55 | CAUGUUAUACAGGAUAUCCGUAUGUAAUUCGUCGGAGAAGGGUAUACAUGAGGAUCACCCAUGUAUUCCUAGCU | 16.1 | 20.8 | – | –
